From PubChem BioAssay
An excerpt weighted towards active compounds, which were near 2% of everything screened.
TPT1 inhibitor – inhibitors of Candida albicans tRNA 2'-phosphotransferase TPT1; 300,000 tested, 0.81% active; recombinant caTPT1, FP RNA substrate dephosphorylation; AID 1962; inhibition, % at 5 µM;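 active = inhibition above the mean of all tested compounds plus 3 SD, set per screening campaign, cut at about 24% in these data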;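 also: plate controls were DMSO alone for no effect and ferristatin control at 100 nM for full effect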
SENP1 FRET inh – SENP1 (human) catalytic domain inhibition | AID 624204 | 360,000 tested, 0.21% active | Q9P0U3 | inhibition, % at 10 µM | recombinant SENP1 catalytic domain, CyPet-SUMO1-YPet FRET cleavage;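 active = inhibition at least 30% at 10 µM, raw YFP signal under a set limit, fluorescence ratio 0.5 to 1.5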;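 also: 0% = enzyme with DMSO and 100% = no enzyme wells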
Target sequence (Q9P0U3 419-644 limits assumed): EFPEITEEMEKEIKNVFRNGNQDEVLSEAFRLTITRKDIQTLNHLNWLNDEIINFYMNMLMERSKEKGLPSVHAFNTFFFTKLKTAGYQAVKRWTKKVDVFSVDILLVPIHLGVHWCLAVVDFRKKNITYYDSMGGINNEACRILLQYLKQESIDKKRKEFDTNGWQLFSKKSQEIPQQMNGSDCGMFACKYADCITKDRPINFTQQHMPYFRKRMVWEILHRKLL
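Assay system – human recombinant His6-tagged SENP1 catalytic domain enzyme · Input – SENP1 enzyme, 20 pM final · Buffer or medium – Tris pH 8 buffer plus EDTA, NaCl, BME, BSA, NP40, catalase · Schedule – 50 min reaction at room temperature · Technique – FRET read of cyan and yellow fluorescence · Control set – no-enzyme wells low, DMSO-plus-enzyme wells high control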
CSN inh – blocks human CSN-mediated cullin deneddylation; Q92905; Purified CSN, SCF-Nedd8-OG deneddylation, fluorescence polarization; inhibition, % at 12.5 µM; 360,000 tested, 0.38% active; AID 651999;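 active = pattern-corrected inhibition above about 35%, with an unprinted fluorescence ratio check between 0.5 and 1.5, limit read from the data, passing the limit was not always enough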;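 also: 0% = enzyme with substrate and 100% = substrate without enzyme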
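Material: human Csn5 produced in HEK293T cells; Input: enzyme 0.24 nM; Reagent: SCFSkp2-Nedd8OG substrate at 10 nM final; Dosing: 12.5 µM compound; Incubation: 90 min reaction at room temperature; Detection: fluorescence polarization of the substrate; Evaluation: % inhibition of substrate cleavage by Csn5; Control set: substrate-only high control, full reaction low control.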
ATG4B inhibitor – blocks human ATG4B protease cleavage of LC3 substrate. inhibition, % at 8.33 µM. ATG4B cleavage of LC3-PLA2, NBD-HPC fluorescence, 1 h. 340,000 tested, 0.51% active
Rpn11 block – inhibitors of human proteasome Rpn11 | human 26S proteasome, Ub4-pepOG fluorescence polarization; 20S core pre-blocked with epoxomicin | inhibition, % at 20 µM | 360,000 tested, 0.59% active;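 active = inhibition at 20 µM, scaled to each plate's controls, above about 33%, limit read from the data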
Target sequence (O00487 whole entry, looked up): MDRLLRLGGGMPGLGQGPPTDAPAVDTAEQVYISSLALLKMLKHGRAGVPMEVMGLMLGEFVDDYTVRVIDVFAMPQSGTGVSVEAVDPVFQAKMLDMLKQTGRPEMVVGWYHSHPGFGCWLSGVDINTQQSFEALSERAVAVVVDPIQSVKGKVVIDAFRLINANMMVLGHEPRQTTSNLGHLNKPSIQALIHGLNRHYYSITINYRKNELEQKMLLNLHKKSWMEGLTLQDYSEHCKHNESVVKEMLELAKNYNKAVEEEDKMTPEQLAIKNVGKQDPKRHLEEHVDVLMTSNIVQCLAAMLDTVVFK
HNF4A DNA FP – change in binding of human HNF4 alpha to DNA; HNF4a-FITC DNA binding, fluorescence polarization, 1 h; activity change, % at 10 µM; 360,000 tested, 0.3% active; in the data active = activity change above about 30%, passing the limit was not always enough
Rpn11 confirm – Rpn11 inhibition confirmation, single concentration | shares compounds with Rpn11 block | inhibition, % at 20 µM | 1,900 tested, 29% active | purified human 26S proteasome, Ub4-pepOG fluorescence polarization; proteasome pretreated with epoxomicin
MMP-2 counter – blocks human MMP-2, flagging nonselective RPN11 hits | recombinant MMP-2, FRET peptide cleavage fluorescence | AID 602330 | 1,900 tested, 4% active | shares compounds with Rpn11 block | inhibition, % at 20 µM;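 also: human MMP-2 activated beforehand with APMA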
Thrombin inh – thrombin (bovine) inhibition counter-screen | shares compounds with Rpn11 block | bovine thrombin cleavage of Ub4-pepOG, fluorescence polarization | inhibition, % at 20 µM | 1,900 tested, 13% active | AID 602333;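 active = mean inhibition at least 40% at 20 µM, or signal 3 deviations below plate average, so some actives read negative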;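 also: plate controls were thrombin with DMSO for no effect and buffer wells lacking thrombin for full effect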
* = called active by the depositor; . = not tested or not shown. Rule as the data show it, unless noted: active = inhibition above about 40%; inactive = the rest.

SMILES	TPT1 inhibitor	SENP1 FRET inh	CSN inh	ATG4B inhibitor	Rpn11 block	HNF4A DNA FP	Rpn11 confirm	MMP-2 counter	Thrombin inh
O=C(/C=C/c1ccccc1)c1cc(Br)ccc(=O)c1O	17	17	34	14	16	3	.	.	.
COc1ccc(N2C(=O)c3ccccc3NC23CCCC3)cc1	-2	1	-1	3	37*	-3	-5	-36	0
Cc1ccc(S(=O)(=O)N2CCOCC2)cc1C(=O)N1CCN(c2ncccn2)CC1	.	-1	6	-1	-10	0	.	.	.
Cc1ccc(-c2ccc(S(=O)(=O)N3CC(C)OC(C)C3)cc2)cc1 (stereo not given)	-1	0	1	-4	64*	25	-8	-2	-1
CN1CCCNc2nc3ccccc3nc21	9	-44	10	-4	46*	4	-3	-49	-8
CC(=O)c1cccc(S(=O)(=O)N2CCN(c3nc4cc(C)cc(C)c4cc3C#N)CC2)c1	5	-39	11	-12	43*	11	1	-21	-11
O=C(NCCN1CCC(n2c(=O)[nH]c3ccccc32)CC1)c1ccccc1Cl	.	2	-7	.	.	-2	.	.	.
CC1(c2nnnn2Cc2ccccc2)CCC(=O)N1Cc1ccc(F)cc1 (stereo not given)	.	2	-3	.	.	1	.	.	.
O=C(Nc1ccc(Cc2ccncc2)cc1)c1ccc(S(=O)(=O)N2CCCC2)cc1	.	2	3	-11	-10	0	.	.	.
Cc1cnc(C(=O)OC(C)C(=O)c2c(C)[nH]c3ccccc23)cn1 (stereo not given)	0	0	-1	-8	-1	0	.	.	.
CCOc1ccc(/C=C2\SC(=S)N(C(C(=O)O)c3ccccc3)C2=O)cc1OC (stereo not given)	11	-62	6	11	21	4	.	.	.
COC(=O)c1ccc(NC(=O)CCN2C(=O)C3CC=CCC3C2=O)cc1 (stereo not given)	.	0	-3	3	-2	-2	.	.	.
Cc1ccccc1Sc1ccc(N)cn1	13	9	-78	-2	60*	72*	9	-33	-2
O=C(Cn1cc(C(=O)C(=O)N2CCOCC2)c2ccccc21)Nc1cccc(C(F)(F)F)c1	.	2	0	.	14	-4	.	.	.
CCCS(=O)(=O)NC(=O)C1(C)CCCN(C(=O)c2oc3ccccc3c2C)C1 (stereo not given)	.	2	2	.	-3	-2	.	.	.
COC(=O)CCc1nc2ccccc2[nH]c1=O	-2	3	-2	-7	9	-2	.	.	.
O=C(c1ccccc1)N(C(=O)c1ccccc1)N1CCCC1	.	-2	0	-1	9	-2	.	.	.
S=C(NCCCCNC(=S)NCc1ccccc1)NCc1ccccc1	-1	1	-3	4	10	1	.	.	.
O=C(Nc1ccc2c(c1)CCC2)c1cc(S(=O)(=O)N2CCN(c3ccccc3)CC2)ccc1Cl	22	1	6	-12	64*	22	41*	14	-50
COC(=O)/C(C#N)=C/c1c[nH]c2ccccc12	2	-36	-2	2	-2	-3	.	.	.
COCCn1c(=NC(=O)c2cc(-c3cccs3)nc3ccccc23)sc2cc(S(N)(=O)=O)ccc21	15	-35	0	-4	58*	7	20	32	10
Cc1nnc(N2CCCC(C(=O)NCc3ccc(OC(C)C)cc3)C2)c2nn(-c3ccccc3)c(C)c12 (stereo not given)	5	9	7	8	53*	15	23	-11	10
Cc1csc(NC(=O)CSc2nc3sc(C)c(C)c3c(=O)[nH]2)n1	12	-6	20	7	53*	21	44*	-5	29
O=C(COc1ncnc2sccc12)Nc1cccc(S(=O)(=O)N2CCOCC2)c1	.	-15	1	-9	3	9	.	.	.
Cc1ccc(-c2nc3ccccc3o2)cc1NC(=S)NC(=O)c1cc2ccccc2o1	0	3	-5	4	47*	18	-3	-14	11
SMILES	TPT1 inhibitor	SENP1 FRET inh	CSN inh	ATG4B inhibitor	Rpn11 block	HNF4A DNA FP	Rpn11 confirm	MMP-2 counter	Thrombin inh
COc1ccc(C(=O)/C(C#N)=N/Nc2ccc([N+](=O)[O-])cc2)cc1	5	17	2	-5	34*	16	4	0	-29
Cc1cccc(-n2c(SCc3cc(=O)n4ccsc4n3)nc3ccccc3c2=O)c1	-2	4	-1	4	-3	0	.	.	.
CCOC(=O)Cn1c(=NC(=O)c2nc3ccccc3s2)sc2cc(S(N)(=O)=O)ccc21	-1	-22	2	8	41*	-1	7	-16	-5
COc1ccccc1Cc1c(C2CCCCC2)nc2ccc(C)cn12	.	-2	10	.	13	3	.	.	.
Cc1nc(NC(=O)c2ccco2)sc1-c1csc(Nc2ccc(Cl)cc2)n1	-4	-26	104	7	42*	5	12	35	-5
CNC(=O)/C(C#N)=C/c1c(N2CCN(c3ccc(OC)cc3)CC2)nc2c(C)cccn2c1=O	-3	-46	3	3	56*	-1	-17	-57	9
O=C(Nc1ccccc1-c1ccccc1)NC1CC2CCCC(C1)N2CCc1ccccc1 (stereo not given)	3	2	0	7	6	2	.	.	.
CN1C[C@@H]2[C@@H]3C(=O)N(C)C(=O)[C@@H]3[C@](C)(C1=O)N2C(=O)c1ccc(Cl)cc1	.	1	3	6	0	1	.	.	.
CCN(CC)c1ccc(C2C(C(=O)OC)=C(C)NC(C)=C2C(=O)OC)cc1	0	-1	-1	-8	1	0	.	.	.
O=C(CCCn1c(=S)[nH]c2ccccc2c1=O)N1CCN(c2cccc(Cl)c2)CC1	-1	3	9	-1	96*	-3	64*	65*	4
COC(=O)c1cc(NC(=O)c2ccc(OC)cc2)c(=O)oc1C	2	-18	1	-9	2	1	.	.	.
Cc1cc(C)c(S(=O)(=O)N2C[C@H]3CON(C)[C@H]3C[C@H]2c2ccc(N3CCCCC3)cc2)c(C)c1	.	3	14	.	77*	28	96*	-26	87*
N#CCn1cnc2c(oc3ccccc32)c1=O	-2	-2	0	0	-5	-3	.	.	.
Brc1ccc(-c2nnc3ccc(N4CCN(c5ccccc5)CC4)nn23)cc1	0	0	6	1	62*	1	-5	-28	-16
